Data published in ChEMBL document CHEMBL3739255, “Novel Series of Dihydropyridinone P2X7 Receptor Antagonists” (J Med Chem, 2015).

How the values were obtained:
[1] = Drug metabolism in cynomolgus monkey urine assessed as hydrolysis of amide bond at 10 mg/kg; assay type: ADME, organism-based, Macaca fascicularis; conditions: in vivo
Hepatocyte = experiment: Drug metabolism in human hepatocytes assessed as hydrolysis of amide bond; assay type: ADME, cell-based
[2] = target: Glutamate NMDA receptor (Rattus norvegicus) (UniProt P35439+Q00959+Q00960+Q00961+Q62645+Q8VHN2+Q9R1M7); experiment: Inhibition of rat NMDA receptor PCP binding site at 10 uM; assay type: protein-complex assay
How it was run: (§1)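 Outsourced broad receptor-screening panel of 78 targets, each tested at a single 10 uM concentration; read-out is percent inhibition. Detailed conditions are given only in the Supporting Information.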

[3] = target: Pituitary adenylate cyclase-activating polypeptide type I receptor (Homo sapiens) (UniProt P41586); experiment: Inhibition of human PAC1 at 10 uM by radioligand binding assay
Chain of Pituitary adenylate cyclase-activating polypeptide type I receptor (Homo sapiens) (P41586 21-468 limits assumed): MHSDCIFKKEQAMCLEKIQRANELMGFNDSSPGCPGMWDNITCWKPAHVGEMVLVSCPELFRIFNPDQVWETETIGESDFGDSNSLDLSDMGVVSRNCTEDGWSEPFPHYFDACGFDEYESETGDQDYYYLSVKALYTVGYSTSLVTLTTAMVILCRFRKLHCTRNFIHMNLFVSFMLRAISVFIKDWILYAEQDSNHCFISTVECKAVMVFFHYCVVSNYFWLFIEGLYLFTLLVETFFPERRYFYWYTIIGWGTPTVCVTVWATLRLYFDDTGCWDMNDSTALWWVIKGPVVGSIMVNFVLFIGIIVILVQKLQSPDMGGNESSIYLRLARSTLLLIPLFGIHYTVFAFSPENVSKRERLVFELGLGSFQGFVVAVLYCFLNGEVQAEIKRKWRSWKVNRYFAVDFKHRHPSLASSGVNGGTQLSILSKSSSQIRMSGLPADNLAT
How it was run: (§2)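 Commercial receptor scan across a 78-target panel, with percent inhibition measured at a test concentration of 10 uM.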

[4] = target: Mu-type opioid receptor (Homo sapiens) (UniProt P35372); experiment: Inhibition of human mu opioid receptor at 10 uM by radioligand binding assay; how it was run: as §1
[5] = target: Delta-type opioid receptor (Homo sapiens) (UniProt P41143); experiment: Inhibition of human delta opioid receptor at 10 uM by radioligand binding assay; how it was run: as §1
Plasma = experiment: Metabolic stability in rat plasma at 10 uM after 4 hrs by LC/MS/MS analysis; assay type: ADME, cell-free
Liver microsome = experiment: Drug metabolism in human liver microsomes assessed as GSH adduct UV peak area at 20 uM preincubated for 5 mins followed by NADPH addition measured after 60 mins by LC/MS/MS analysis relative to total area of GSH adduct, other metabolites, parent compound; assay type: ADME; conditions: 1 h, BLD = below limit of detection
[6] = Oral bioavailability in rat at 2 mg/kg administered as single dose; assay type: ADME, organism-based; conditions: in vivo
How it was run: (§3)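 Rats given a single dose, iv 0.5 mg/kg or po 2 mg/kg, with n ≥ 2 per time point. Bioavailability is derived from the po and iv exposures. Vdss is reported in L/kg.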

[7] = Cmax in rat at 2 mg/kg, po administered as single dose; assay type: ADME, organism-based; parameters: dose 2 mg/kg, route oral; conditions: in vivo
How it was run: (§4)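 Single-dose rat PK: iv at 0.5 mg/kg and po at 2 mg/kg. n ≥ 2 animals per time point. Oral AUC normalized to dose; clearance, Vdss and half-life taken from the iv arm.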

[8] = Clearance in rat at 0.5 mg/kg, iv administered as single dose; assay type: ADME, organism-based; conditions: in vivo; how it was run: as §4
[9] = Volume of distribution at steady state in rat at 2 mg/kg, po and 0.5 mg/kg, iv administered as single dose; assay type: ADME, organism-based; conditions: in vivo, read-out: Vdss; how it was run: as §3
[10] = Binding affinity to Cytochrome P450 in human liver microsomes at 10 uM incubated for 30 mins; assay type: ADME; conditions: 0.5 h
How it was run: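 Covalent binding in rat and human liver microsomes, run both without and with NADPH.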

P2X purinoceptor 3 = P2X purinoceptor 3 (Homo sapiens, UniProt P56373); experiment: Inhibition of P2X3R (unknown origin)
Chain of P2X purinoceptor 3 (P56373 whole entry): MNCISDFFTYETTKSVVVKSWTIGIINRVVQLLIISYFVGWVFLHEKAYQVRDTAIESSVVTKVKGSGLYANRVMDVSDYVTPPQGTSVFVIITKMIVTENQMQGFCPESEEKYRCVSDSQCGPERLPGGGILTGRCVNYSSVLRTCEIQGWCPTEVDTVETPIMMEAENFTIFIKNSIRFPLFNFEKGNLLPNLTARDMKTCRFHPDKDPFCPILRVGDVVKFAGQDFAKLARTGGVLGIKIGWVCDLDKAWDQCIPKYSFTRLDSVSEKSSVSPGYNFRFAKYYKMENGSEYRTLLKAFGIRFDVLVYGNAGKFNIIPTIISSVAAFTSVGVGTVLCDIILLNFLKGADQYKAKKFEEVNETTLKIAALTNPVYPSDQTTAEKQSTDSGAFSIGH
How it was run: (§5)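 Selectivity at other P2X receptor subtypes, read as IC50 in a FLIPR Ca2+ flux assay.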

[11] = target: P2X2/P2X3 heterotrimeric receptor (Homo sapiens, UniProt P56373+Q9UBL9); experiment: Inhibition of P2X2/3R (unknown origin); assay type: protein-complex assay; how it was run: as §5
Chain of P2X2/P2X3 heterotrimeric receptor (Q9UBL9 whole entry): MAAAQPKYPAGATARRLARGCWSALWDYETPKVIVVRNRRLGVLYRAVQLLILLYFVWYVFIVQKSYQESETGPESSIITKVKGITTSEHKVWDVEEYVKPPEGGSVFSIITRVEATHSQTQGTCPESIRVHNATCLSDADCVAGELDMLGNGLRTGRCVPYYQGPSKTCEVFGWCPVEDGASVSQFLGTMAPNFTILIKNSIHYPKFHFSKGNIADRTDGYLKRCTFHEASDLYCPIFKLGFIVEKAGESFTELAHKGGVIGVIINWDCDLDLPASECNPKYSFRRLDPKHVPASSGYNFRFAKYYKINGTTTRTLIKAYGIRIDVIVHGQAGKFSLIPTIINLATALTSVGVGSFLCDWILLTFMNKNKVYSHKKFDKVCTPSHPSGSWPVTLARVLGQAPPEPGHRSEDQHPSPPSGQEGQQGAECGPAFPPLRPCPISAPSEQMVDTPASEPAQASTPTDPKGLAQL
Chain of P2X2/P2X3 heterotrimeric receptor (P56373 whole entry): as the sequence (P56373 whole entry) above

P2X purinoceptor 4 = P2X purinoceptor 4 (Homo sapiens, UniProt Q99571); experiment: Inhibition of P2X4R (unknown origin); how it was run: as §5
[12] = target: Prostacyclin receptor (Homo sapiens) (UniProt P43119); experiment: Inhibition of human prostanoid IP1 receptor at 10 uM; assay type: functional; how it was run: as §1
Chain of Prostacyclin receptor (Homo sapiens) (P43119 whole entry): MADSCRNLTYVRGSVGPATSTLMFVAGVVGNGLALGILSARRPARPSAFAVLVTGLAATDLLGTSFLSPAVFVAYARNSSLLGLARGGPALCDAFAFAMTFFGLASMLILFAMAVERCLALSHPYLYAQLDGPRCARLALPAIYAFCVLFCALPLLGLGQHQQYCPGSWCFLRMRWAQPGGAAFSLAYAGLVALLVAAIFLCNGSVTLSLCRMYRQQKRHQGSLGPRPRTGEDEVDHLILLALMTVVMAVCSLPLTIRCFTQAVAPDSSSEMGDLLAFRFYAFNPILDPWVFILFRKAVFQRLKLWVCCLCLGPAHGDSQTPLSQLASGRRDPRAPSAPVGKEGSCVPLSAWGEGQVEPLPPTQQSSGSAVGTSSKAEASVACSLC

[13] = target: Adenosine receptor A1 (Homo sapiens) (UniProt P30542); experiment: Inhibition of human adenosine A1 receptor at 10 uM; how it was run: as §1
Chain of Adenosine receptor A1 (Homo sapiens) (P30542 whole entry): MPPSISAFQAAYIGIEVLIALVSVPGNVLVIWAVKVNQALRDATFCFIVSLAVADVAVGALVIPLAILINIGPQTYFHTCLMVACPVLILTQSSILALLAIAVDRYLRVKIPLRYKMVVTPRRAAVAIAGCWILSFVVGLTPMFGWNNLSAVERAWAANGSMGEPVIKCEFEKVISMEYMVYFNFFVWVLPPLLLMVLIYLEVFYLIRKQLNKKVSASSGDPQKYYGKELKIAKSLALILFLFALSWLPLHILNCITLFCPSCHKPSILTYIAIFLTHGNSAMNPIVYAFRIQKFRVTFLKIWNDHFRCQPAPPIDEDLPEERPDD

[14] = target: B2 bradykinin receptor (Homo sapiens) (UniProt P30411); experiment: Inhibition of human bradykinin 2 receptor at 10 uM by radioligand binding assay; how it was run: as §1
[15] = target: D(1A) dopamine receptor (Homo sapiens) (UniProt P21728); experiment: Inhibition of human dopamine D1 receptor at 10 uM; how it was run: as §1
Chain of D(1A) dopamine receptor (Homo sapiens) (P21728 whole entry): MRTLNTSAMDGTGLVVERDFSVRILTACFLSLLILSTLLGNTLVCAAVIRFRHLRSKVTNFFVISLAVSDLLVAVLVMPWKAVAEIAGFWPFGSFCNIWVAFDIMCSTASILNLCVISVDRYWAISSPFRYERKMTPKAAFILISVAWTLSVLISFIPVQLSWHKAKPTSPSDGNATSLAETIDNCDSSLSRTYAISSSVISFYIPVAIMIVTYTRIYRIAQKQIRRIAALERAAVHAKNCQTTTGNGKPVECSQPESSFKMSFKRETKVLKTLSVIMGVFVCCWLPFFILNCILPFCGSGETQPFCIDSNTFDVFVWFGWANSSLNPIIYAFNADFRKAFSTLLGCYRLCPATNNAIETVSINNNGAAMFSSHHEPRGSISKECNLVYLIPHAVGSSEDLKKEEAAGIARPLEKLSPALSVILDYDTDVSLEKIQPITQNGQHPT

[16] = target: D(3) dopamine receptor (Homo sapiens) (UniProt P35462); experiment: Inhibition of human dopamine D3 receptor at 10 uM; how it was run: as §1
[17] = target: D(1B) dopamine receptor (Homo sapiens) (UniProt P21918); experiment: Inhibition of human dopamine D5 receptor at 10 uM; how it was run: as §1
Rattus norvegicus [18] = species: Rattus norvegicus; experiment: Inhibition of rat GABA receptor at 10 uM by radioligand binding assay; how it was run: as §1
[19] = target: Platelet-derived growth factor receptor (Mus musculus) (UniProt P05622+P26618); experiment: Inhibition of mouse PDGFR at 10 uM by radioligand binding assay; assay type: protein-complex assay; how it was run: as §1
[20] = target: Tumor necrosis factor receptor superfamily member 1A (Homo sapiens) (UniProt P19438); experiment: Inhibition of human TNFalpha receptor at 10 uM by radioligand binding assay; how it was run: as §1
[21] = target: Histamine H2 receptor (Homo sapiens) (UniProt P25021); experiment: Inhibition of human histamine H2 receptor at 10 uM; how it was run: as §1
Chain of Histamine H2 receptor (Homo sapiens) (P25021 whole entry): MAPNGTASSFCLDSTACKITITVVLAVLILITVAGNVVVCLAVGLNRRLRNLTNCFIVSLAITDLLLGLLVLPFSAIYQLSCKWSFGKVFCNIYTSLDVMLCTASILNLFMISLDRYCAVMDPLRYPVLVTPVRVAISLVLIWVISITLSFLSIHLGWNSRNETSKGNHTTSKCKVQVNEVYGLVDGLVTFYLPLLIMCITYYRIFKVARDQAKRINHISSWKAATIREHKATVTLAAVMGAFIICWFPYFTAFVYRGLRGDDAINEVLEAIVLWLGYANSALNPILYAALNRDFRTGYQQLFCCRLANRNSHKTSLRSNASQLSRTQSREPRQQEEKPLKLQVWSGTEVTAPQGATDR

[22] = target: Muscarinic acetylcholine receptor M3 (Homo sapiens) (UniProt P20309); experiment: Inhibition of human muscarinic M3 receptor at 10 uM; how it was run: as §1
Chain of Muscarinic acetylcholine receptor M3 (Homo sapiens) (P20309 whole entry, looked up): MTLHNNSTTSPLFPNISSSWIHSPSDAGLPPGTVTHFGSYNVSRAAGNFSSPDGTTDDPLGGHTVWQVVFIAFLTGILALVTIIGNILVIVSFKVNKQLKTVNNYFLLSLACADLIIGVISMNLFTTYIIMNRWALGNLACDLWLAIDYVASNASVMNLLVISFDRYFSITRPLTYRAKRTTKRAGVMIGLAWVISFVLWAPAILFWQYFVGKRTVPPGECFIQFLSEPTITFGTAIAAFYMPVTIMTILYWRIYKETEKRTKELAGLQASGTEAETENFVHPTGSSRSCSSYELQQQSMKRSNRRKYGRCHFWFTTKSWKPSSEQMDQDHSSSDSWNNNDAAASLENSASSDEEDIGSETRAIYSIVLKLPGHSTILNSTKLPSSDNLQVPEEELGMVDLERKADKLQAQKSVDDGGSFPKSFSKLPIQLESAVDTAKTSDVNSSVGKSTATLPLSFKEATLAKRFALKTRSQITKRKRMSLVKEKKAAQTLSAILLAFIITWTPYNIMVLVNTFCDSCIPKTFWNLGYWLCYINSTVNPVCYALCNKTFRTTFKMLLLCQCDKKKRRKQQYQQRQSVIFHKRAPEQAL

[23] = target: Substance-K receptor (Homo sapiens) (UniProt P21452); experiment: Inhibition of human NK2 receptor at 10 uM by radioligand binding assay; how it was run: as §2
Chain of Substance-K receptor (Homo sapiens) (P21452 whole entry): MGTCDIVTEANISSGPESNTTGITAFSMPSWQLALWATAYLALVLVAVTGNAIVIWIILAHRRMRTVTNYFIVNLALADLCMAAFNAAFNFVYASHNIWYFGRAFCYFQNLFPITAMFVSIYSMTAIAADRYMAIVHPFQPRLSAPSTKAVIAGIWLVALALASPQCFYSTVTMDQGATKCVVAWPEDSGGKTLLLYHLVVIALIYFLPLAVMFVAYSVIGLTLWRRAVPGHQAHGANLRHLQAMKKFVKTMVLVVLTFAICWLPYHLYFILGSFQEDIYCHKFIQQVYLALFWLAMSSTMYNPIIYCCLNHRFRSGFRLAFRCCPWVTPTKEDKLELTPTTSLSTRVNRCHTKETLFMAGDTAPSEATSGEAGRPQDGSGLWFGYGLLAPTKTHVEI

[24] = target: Neuromedin-K receptor (Homo sapiens) (UniProt P29371); experiment: Inhibition of human NK3 receptor at 10 uM; how it was run: as §2
[25] = target: 5-hydroxytryptamine receptor 2A (Homo sapiens) (UniProt P28223); experiment: Inhibition of human 5-HT2A receptor at 10 uM; how it was run: as §2
[26] = target: 5-hydroxytryptamine receptor 2C (Homo sapiens) (UniProt P28335); experiment: Inhibition of human 5-HT2C receptor at 10 uM by radioligand binding assay; how it was run: as §2
Chain of 5-hydroxytryptamine receptor 2C (Homo sapiens) (P28335 whole entry): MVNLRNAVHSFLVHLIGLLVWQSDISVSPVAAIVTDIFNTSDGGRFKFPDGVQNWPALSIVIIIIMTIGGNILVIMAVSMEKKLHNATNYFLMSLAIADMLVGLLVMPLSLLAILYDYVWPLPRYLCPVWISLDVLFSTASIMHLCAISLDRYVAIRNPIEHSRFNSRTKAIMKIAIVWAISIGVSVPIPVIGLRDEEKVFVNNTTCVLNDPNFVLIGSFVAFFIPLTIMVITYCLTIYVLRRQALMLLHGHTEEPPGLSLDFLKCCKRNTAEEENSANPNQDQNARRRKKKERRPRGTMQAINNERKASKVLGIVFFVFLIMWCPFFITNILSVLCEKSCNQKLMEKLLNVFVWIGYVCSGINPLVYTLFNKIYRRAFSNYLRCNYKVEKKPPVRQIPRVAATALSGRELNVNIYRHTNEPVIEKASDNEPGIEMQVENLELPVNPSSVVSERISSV

Rattus norvegicus [27] = species: Rattus norvegicus; experiment: Inhibition of rat sigma receptor at 10 uM
How it was run: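 Single-concentration screen at 10 uM in a commercial 78-receptor panel run by CEREP; results are given as % inhibition.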

[28] = target: Vasopressin V1a receptor (Homo sapiens) (UniProt P37288); experiment: Inhibition of human vasopressin V1a receptor at 10 uM by radioligand binding assay; how it was run: as §1
Rattus norvegicus [29] = species: Rattus norvegicus; experiment: Inhibition of rat Voltage-gated potassium channel at 10 uM; how it was run: as §1
[30] = target: Sodium-dependent serotonin transporter (Homo sapiens) (UniProt P31645); experiment: Inhibition of human 5-HT transporter at 10 uM; how it was run: as §2
[31] = target: Sodium-dependent noradrenaline transporter (Homo sapiens) (UniProt P23975); experiment: Inhibition of human norepinephrine transporter at 10 uM; how it was run: as §1
Chain of Sodium-dependent noradrenaline transporter (Homo sapiens) (P23975 whole entry): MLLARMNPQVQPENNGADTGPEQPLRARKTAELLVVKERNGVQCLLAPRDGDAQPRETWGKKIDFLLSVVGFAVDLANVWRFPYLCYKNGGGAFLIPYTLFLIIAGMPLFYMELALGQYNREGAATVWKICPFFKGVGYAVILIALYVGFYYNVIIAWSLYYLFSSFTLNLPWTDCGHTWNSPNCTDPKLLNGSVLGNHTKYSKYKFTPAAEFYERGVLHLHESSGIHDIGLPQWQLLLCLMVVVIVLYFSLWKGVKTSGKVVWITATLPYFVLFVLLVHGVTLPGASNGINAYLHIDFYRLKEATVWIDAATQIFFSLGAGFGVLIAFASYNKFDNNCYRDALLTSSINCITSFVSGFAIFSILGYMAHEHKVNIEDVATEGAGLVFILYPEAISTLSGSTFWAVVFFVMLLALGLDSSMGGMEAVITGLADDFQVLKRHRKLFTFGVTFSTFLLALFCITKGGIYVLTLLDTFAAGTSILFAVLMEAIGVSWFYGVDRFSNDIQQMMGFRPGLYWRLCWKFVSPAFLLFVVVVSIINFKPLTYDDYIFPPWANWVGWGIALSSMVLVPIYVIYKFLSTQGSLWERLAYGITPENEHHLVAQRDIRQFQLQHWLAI

[32] = target: Prostaglandin E2 receptor EP4 subtype (Homo sapiens) (UniProt P35408); experiment: Inhibition of human prostanoid EP4 receptor at 10 uM by radioligand binding assay; how it was run: as §1
Rattus norvegicus [33] = species: Rattus norvegicus; experiment: Inhibition of rat P2X purinoceptor at 10 uM by radioligand binding assay; how it was run: as §1

## Cc1cc(Cl)c(OCCO)cc1NC(=O)C1=CNC(=O)C[C@H]1c1ccc(F)cc1
[1]
  Stability: Stable
Hepatocyte
  Stability: Stable
[2]
  inhibition: < 30%
[3]
  inhibition: < 30%
[4]
  inhibition: < 30%
[5]
  inhibition: < 30%
Plasma
  Stability: Stable
Liver microsome
  Drug metabolism: BLD
[6]
  bioavailability: 74%
[7]
  Cmax: 0.33 µg/mL
[8]
  clearance: 0.504 L/h/kg
[9]
  Vd: 2.2 L/kg
[10]
  PB: Not Active
P2X purinoceptor 3
  IC50: > 10 µM
[11]
  IC50: > 10 µM
P2X purinoceptor 4
  IC50: > 10 µM
[12]
  inhibition: < 30%
[13]
  inhibition: < 30%
[14]
  inhibition: < 30%
[15]
  inhibition: < 30%
[16]
  inhibition: < 30%
[17]
  inhibition: < 30%
Rattus norvegicus [18]
  inhibition: < 30%
[19]
  inhibition: < 30%
[20]
  inhibition: < 30%
[21]
  inhibition: < 30%
[22]
  inhibition: < 30%
[23]
  inhibition: < 30%
[24]
  inhibition: < 30%
[25]
  inhibition: < 30%
[26]
  inhibition: < 30%
Rattus norvegicus [27]
  inhibition: < 30%
[28]
  inhibition: < 30%
Rattus norvegicus [29]
  inhibition: < 30%
[30]
  inhibition: < 30%
[31]
  inhibition: < 30%
[32]
  inhibition: < 30%
Rattus norvegicus [33]
  inhibition: < 30%
